Test [1] addresses Platelet-derived growth factor receptor alpha (Homo sapiens) (UniProt P16234). The test can be described thus: Inhibition of PDGFRalpha (unknown origin) at 10 uM after 20 mins by HTRF method.
The nature of test [2]: Cytotoxicity against human H460 cells after 72 hrs by MTT assay. In kind it is functional, cell-based. To be noted: NCI-H460, 72 h. The procedure, abridged:
(§1)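 MTT assay: about 4 × 10³ cells per well in MEM with 10% FBS, grown 24 h at 37 °C under 5% CO₂, then exposed to compound for 72 h. MTT added to a final 5 µg/mL for 4 h at 37 °C. Three runs per cell line; IC50 is the mean of at least three determinations.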
In general terms: Formazan colour is commonly taken as a measure of viable cells.

In test [3] the test system is HT-29. Kind of test: Cytotoxicity against human HT-29 cells after 72 hrs by MTT assay. The test is classed as functional, cell-based. To be noted: HT-29, 72 h. Summed up:
as §1

The subject of test [4] is A549. The test can be described thus: Cytotoxicity against human A549 cells after 72 hrs by MTT assay. In kind it is functional, cell-based. To be noted: A549, 72 h. Summed up: (§2)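 MTT assay: about 4 × 10³ cells per well in MEM with 10% FBS, grown 24 h at 37 °C under 5% CO₂, then exposed to compound for 72 h. MTT added to a final 5 µg/mL for 4 h at 37 °C. Formazan dissolved in DMSO and absorbance read at 492 nm against 630 nm reference. Three runs per cell line; IC50 is the mean of at least three determinations.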

The nature of test [5]: Cytotoxicity against human MKN45 cells after 72 hrs by MTT assay. The test is classed as functional, cell-based. The conditions noted are these: MKN-45, 72 h. Summed up: as §1
Test [6] can be described thus: Cytotoxicity against human U87MG cells after 72 hrs by MTT assay. In kind it is functional, cell-based, U-87MG ATCC. The conditions noted are these: U-87 MG. Summed up:
as §2

Test [7] has as its system WI-38. The test can be described thus: Cytotoxicity against human WI38 cells after 72 hrs by MTT assay. In kind it is cell-based. The conditions noted are these: WI-38, 72 h. Summed up:
as §2

Test [8] addresses RAF proto-oncogene serine/threonine-protein kinase (Homo sapiens) (UniProt P04049). Kind of test: Inhibition of Raf1 (unknown origin) at 10 uM after 1 hr by HTRF method. For orientation: In TR-FRET formats the signal depends on donor and acceptor labels being close together.

The structures appear in SMILES notation. Some results are limits rather than exact numbers.

Broadly, the inhibition is the change of the read-out against control, counted positive when it falls. A high value points to strong suppression. By IC50 is commonly meant the concentration needed to halve the response being measured.

Sequence of Platelet-derived growth factor receptor alpha (Homo sapiens) (P16234 whole entry): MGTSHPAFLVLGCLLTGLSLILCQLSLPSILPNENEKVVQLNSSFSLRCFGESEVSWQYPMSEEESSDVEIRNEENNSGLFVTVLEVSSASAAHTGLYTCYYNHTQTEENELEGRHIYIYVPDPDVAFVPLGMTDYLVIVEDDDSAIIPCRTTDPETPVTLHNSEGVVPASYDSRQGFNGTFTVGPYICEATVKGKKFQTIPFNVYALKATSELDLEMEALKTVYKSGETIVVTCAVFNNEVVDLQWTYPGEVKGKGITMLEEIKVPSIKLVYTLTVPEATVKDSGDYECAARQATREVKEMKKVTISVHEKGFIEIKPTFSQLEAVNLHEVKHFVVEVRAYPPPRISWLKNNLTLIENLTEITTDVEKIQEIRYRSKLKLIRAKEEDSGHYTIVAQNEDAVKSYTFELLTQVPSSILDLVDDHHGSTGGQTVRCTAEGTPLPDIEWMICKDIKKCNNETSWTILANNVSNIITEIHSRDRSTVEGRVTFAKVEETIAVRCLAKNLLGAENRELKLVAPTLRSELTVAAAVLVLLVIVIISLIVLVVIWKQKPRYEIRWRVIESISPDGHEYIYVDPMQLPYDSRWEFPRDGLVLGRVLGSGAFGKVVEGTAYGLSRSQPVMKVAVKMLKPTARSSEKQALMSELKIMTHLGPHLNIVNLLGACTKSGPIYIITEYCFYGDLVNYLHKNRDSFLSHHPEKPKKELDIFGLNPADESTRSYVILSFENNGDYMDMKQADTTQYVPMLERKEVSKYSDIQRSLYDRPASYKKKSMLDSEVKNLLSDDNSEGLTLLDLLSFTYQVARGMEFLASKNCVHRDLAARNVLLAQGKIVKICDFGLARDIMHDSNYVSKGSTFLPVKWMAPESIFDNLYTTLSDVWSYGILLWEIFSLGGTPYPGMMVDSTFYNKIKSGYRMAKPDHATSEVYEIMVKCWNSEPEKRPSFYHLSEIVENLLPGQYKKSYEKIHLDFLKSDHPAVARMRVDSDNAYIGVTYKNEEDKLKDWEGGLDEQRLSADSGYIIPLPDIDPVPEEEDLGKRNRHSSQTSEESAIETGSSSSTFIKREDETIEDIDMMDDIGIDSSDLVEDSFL
Sequence of RAF proto-oncogene serine/threonine-protein kinase (Homo sapiens) (P04049 whole entry): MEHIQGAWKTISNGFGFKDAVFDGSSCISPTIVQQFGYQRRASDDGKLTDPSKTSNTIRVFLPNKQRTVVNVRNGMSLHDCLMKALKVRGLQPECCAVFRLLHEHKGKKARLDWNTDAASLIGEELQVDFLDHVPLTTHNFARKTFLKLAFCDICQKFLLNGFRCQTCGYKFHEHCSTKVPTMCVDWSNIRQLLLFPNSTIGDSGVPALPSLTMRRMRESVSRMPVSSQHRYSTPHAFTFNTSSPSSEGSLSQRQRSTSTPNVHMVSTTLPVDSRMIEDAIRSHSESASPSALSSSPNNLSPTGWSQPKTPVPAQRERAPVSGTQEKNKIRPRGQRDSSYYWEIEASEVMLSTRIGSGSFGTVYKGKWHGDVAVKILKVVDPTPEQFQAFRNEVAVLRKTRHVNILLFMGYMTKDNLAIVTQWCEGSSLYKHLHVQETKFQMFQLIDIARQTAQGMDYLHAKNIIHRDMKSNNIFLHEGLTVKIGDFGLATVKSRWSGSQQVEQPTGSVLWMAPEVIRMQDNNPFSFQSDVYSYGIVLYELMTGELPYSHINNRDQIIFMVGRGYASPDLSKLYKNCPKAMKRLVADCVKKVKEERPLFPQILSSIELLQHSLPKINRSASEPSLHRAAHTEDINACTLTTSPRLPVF

Consider `COc1cc2c(Oc3ccc(NC(=O)C4(C(=O)Nc5ccc(F)cc5)CC4)cc3F)ccnc2cc1OCCCN1CCOCC1`, for which the inhibition in test [1] came out at 98.7%.

On to `CN(C)CCn1cnnc1-c1cc(Oc2ccc(NC(=O)N/N=C/c3ccc(O)cc3)cc2F)ccn1`, for which the IC50 in test [2] stood at 1780 nM; in test [3], 1920 nM; in test [4], 3560 nM; in test [5] it was 820 nM; in test [6] it was 7750 nM.

Regarding `CN(C)CCn1cnnc1-c1cc(Oc2ccc(NC(=O)N/N=C/c3ccc(O)cc3O)cc2F)ccn1`, the IC50 in test [2] came out at 11300 nM; in test [3], 52600 nM; in test [4] it was 12700 nM; in test [5], 2860 nM; in test [6], 15400 nM.

Regarding `CN(C)CCn1cnnc1-c1cc(Oc2ccc(NC(=O)N/N=C/c3ccc(F)cc3)cc2F)ccn1`, the IC50 in test [2] worked out at 1980 nM; in test [3] it was 1370 nM; in test [4], 1790 nM; in test [5] it was 1030 nM; in test [6], 2310 nM; in test [7], 3980 nM.

In the case of `CN(C)CCn1cnnc1-c1cc(Oc2ccc(NC(=O)N/N=C/c3c(O)ccc4ccccc34)cc2F)ccn1`, the IC50 was determined as 890 nM in test [2]; 670 nM in test [3]; 880 nM in test [4]; 2020 nM in test [5]; 620 nM in test [6]; 3250 nM in test [7].

Take `CN(C)CCn1cnnc1-c1cc(Oc2ccc(NC(=O)N/N=C/c3ccccc3[N+](=O)[O-])cc2F)ccn1`: the IC50 is 1270 nM in test [2]; 950 nM in test [3]; 1200 nM in test [4]; 1020 nM in test [5]; 7150 nM in test [6]; 6860 nM in test [7].

With `CN(C)CCn1cnnc1-c1cc(Oc2ccc(NC(=O)N/N=C/c3c[nH]c4ccccc34)cc2F)ccn1`, the IC50 in test [2] is 1630 nM; in test [3], 1300 nM; in test [4], 820 nM; in test [5], 790 nM; in test [6], 690 nM; in test [7], 3620 nM.

For `Cn1cnnc1-c1cc(Oc2ccc(NC(=O)N/N=C/c3ccccc3)cc2F)ccn1`, the IC50 in test [2] came out at 15700 nM; in test [3], 8790 nM; in test [4], 7560 nM; in test [5], 7610 nM; in test [6], 36300 nM.

For `CN(C)CCn1cnnc1-c1cc(Oc2ccc(NC(=O)N/N=C/c3c(Cl)cccc3Cl)cc2F)ccn1`, the IC50 in test [2] was 350 nM; in test [3], 280 nM; in test [4] it was 1410 nM; in test [5], 160 nM; in test [6], over 100000 nM; in test [7], 3320 nM.

For `CN(C)CCn1cnnc1-c1cc(Oc2ccc(NC(=O)N/N=C/c3ccc(O)c(Br)c3)cc2F)ccn1`, the IC50 in test [2] was 430 nM; in test [3] it was 450 nM; in test [4] it was 1370 nM; in test [5], 1860 nM; in test [6], 12400 nM; in test [7] it was 5560 nM.

Regarding `CN(C)CCn1cnnc1-c1cc(Oc2ccc(NC(=O)N/N=C/c3cc(Br)c(O)c(Br)c3)cc2F)ccn1`, the IC50 is 3760 nM in test [2]; 2670 nM in test [3]; over 100000 nM in test [4]; 4320 nM in test [5]; over 100000 nM in test [6].

Regarding `CN(C)CCn1cnnc1-c1cc(Oc2ccc(NC(=O)N/N=C/c3cccc(O)c3)cc2F)ccn1`, the IC50 in test [2] is 780 nM; in test [3], 330 nM; in test [4], over 100000 nM; in test [5] it was 1370 nM; in test [6], over 100000 nM.

With `CN(C)CCn1cnnc1-c1cc(Oc2ccc(NC(=O)N/N=C/c3ccc(O)c(O)c3)cc2F)ccn1`, the IC50 in test [2] was 1930 nM; in test [3], 1890 nM; in test [4], over 100000 nM; in test [5] it was 3240 nM; in test [6], over 100000 nM.

`CN(C)CCn1cnnc1-c1cc(Oc2ccc(NC(=O)N/N=C/c3ccc(F)cc3F)cc2F)ccn1`: the IC50 in test [2] came out at 1930 nM; in test [3] it was 960 nM; in test [4], 1870 nM; in test [5] it was 810 nM; in test [6] it was 1900 nM; in test [7] it was 5030 nM. Also, the inhibition in test [1] was determined as 16.6%; in test [8], 59.7%.

On to `CN(C)CCn1cnnc1-c1cc(Oc2ccc(NC(=O)N/N=C/c3ccc(O)c(F)c3)cc2F)ccn1`, for which the IC50 in test [2] was 2620 nM; in test [3], 3310 nM; in test [4] it was 13400 nM; in test [5], 1970 nM; in test [6] it was over 100000 nM.

Consider `CN(C)CCn1cnnc1-c1cc(Oc2ccc(NC(=O)N/N=C/c3ccc(F)cc3Cl)cc2F)ccn1`, for which the IC50 in test [2] was 720 nM; in test [3] it was 510 nM; in test [4], 1120 nM; in test [5] it was 870 nM; in test [6] it was 1210 nM; in test [7], 2090 nM.

Turning to `CN(C)CCn1cnnc1-c1cc(Oc2ccc(NC(=O)N/N=C/c3cccc(Br)c3)cc2F)ccn1`, the IC50 was 520 nM in test [2]; 380 nM in test [3]; 970 nM in test [4]; 450 nM in test [5]; 830 nM in test [6]; 4230 nM in test [7]. Also, the inhibition was determined as 13.2% in test [1] and 66.1% in test [8].

As to `CN(C)CCn1cnnc1-c1cc(Oc2ccc(NC(=O)N/N=C/c3ccc(Cl)cc3Cl)cc2F)ccn1`, the IC50 was 130 nM in test [2]; 390 nM in test [3]; 810 nM in test [4]; 750 nM in test [5]; 2330 nM in test [6]; 4760 nM in test [7]. Further, the figures for the inhibition in test [1] and in test [8] were 11.2% and 73.7%, respectively.

As to `COc1cc(/C=N/NC(=O)Nc2ccc(Oc3ccnc(-c4nncn4CCN(C)C)c3)c(F)c2)cc(OC)c1OC`, the IC50 in test [2] is 2770 nM; in test [3], 3620 nM; in test [4], over 100000 nM; in test [5], 2900 nM; in test [6], 22500 nM.

In the case of `CN(C)CCn1cnnc1-c1cc(Oc2ccc(NC(=O)N/N=C/c3ccc4c(c3)OCO4)cc2F)ccn1`, the IC50 was 1170 nM in test [2]; 470 nM in test [3]; 1830 nM in test [4]; 1970 nM in test [5]; 720 nM in test [6]; 4270 nM in test [7]. Further, the inhibition in test [1] was determined as 12.3%; in test [8], 61.6%.

As to `COc1ccc(/C=N/NC(=O)Nc2ccc(Oc3ccnc(-c4nncn4CCN(C)C)c3)c(F)c2)cc1O`, the IC50 in test [2] is 620 nM; in test [3] it was 960 nM; in test [4], over 100000 nM; in test [5], 2510 nM; in test [6] it was over 100000 nM.

As for `Cn1ncnc1-c1cc(Oc2ccc(NC(=O)N/N=C/c3ccccc3)cc2F)ccn1`, the concentration for half-maximal inhibition (IC50) in test [2] is 52200 nM; in test [3], 30200 nM; in test [4], over 100000 nM; in test [5], over 100000 nM; in test [6], over 100000 nM.

`CNC(=O)c1cc(Oc2ccc(NC(=O)Nc3ccc(Cl)c(C(F)(F)F)c3)cc2)ccn1` [SORAFENIB]: the IC50 in test [4] is 1920 nM; in test [6], 15600 nM; in test [7], 7540 nM.

In the case of `CN(C)CCn1cnnc1-c1cc(Oc2ccc(NC(=O)N/N=C/c3ccc(Cl)cc3)cc2F)ccn1`, the IC50 in test [2] turned out to be 320 nM; in test [3] it was 530 nM; in test [4], 780 nM; in test [5], 570 nM; in test [6] it was 1370 nM; in test [7] it was 1870 nM.

For the molecule `COc1ccc(/C=N/NC(=O)Nc2ccc(Oc3ccnc(-c4nncn4CCN(C)C)c3)c(F)c2)c(OC)c1OC`, the IC50 in test [2] amounted to 1790 nM; in test [3] it was 3970 nM; in test [4] it was 6680 nM; in test [5], 2020 nM; in test [6], 7650 nM.

As to `COc1ccc(OC)c(/C=N/NC(=O)Nc2ccc(Oc3ccnc(-c4nncn4CCN(C)C)c3)c(F)c2)c1`, the IC50 in test [2] came to 2930 nM; in test [3] it was 2070 nM; in test [4] it was 1950 nM; in test [5], 1510 nM; in test [6], 6400 nM.

`CN(C)CCn1cnnc1-c1cc(Oc2ccc(NC(=O)N/N=C/c3ccccc3)cc2F)ccn1`: the IC50 was 1780 nM in test [2]; 1120 nM in test [3]; 1860 nM in test [4]; 2730 nM in test [5]; 2250 nM in test [6].

With `CN(C)CCn1cnnc1-c1cc(Oc2ccc(NC(=O)N/N=C/c3cc(C(C)(C)C)cc(C(C)(C)C)c3O)cc2F)ccn1`, the IC50 came to 590 nM in test [2]; 680 nM in test [3]; 980 nM in test [4]; 3300 nM in test [5]; 520 nM in test [6]; 2350 nM in test [7].

Turning to `Cc1cc(/C=N/NC(=O)Nc2ccc(Oc3ccnc(-c4nncn4CCN(C)C)c3)c(F)c2)cc(C)c1O`, the IC50 was 2010 nM in test [2]; 1220 nM in test [3]; 1640 nM in test [4]; 1510 nM in test [5]; 7710 nM in test [6]; 3610 nM in test [7].

Source of the values: ChEMBL document CHEMBL3259649, “Design and synthesis of novel 2-(4-(2-(dimethylamino)ethyl)-4H-1,2,4-triazol-3-yl)pyridines as potential antitumor agents” (Eur J Med Chem, 2014).
